Experimental data reported in paper PMC3062473 (ChemMedChem, 2010).

How the values were obtained:
Caspase 8 [1] = target: T1, Caspase 8 (Homo sapiens, UniProt Q14790); experiment: Reaction Biology caspase panel; format: biochemical; conditions: read-out: Caspase 8 IC50; (Z-LEHD)2-R110 substrate; three separate experiments
Caspase 14 = target: T2, Caspase 14 (Homo sapiens, UniProt P31944); experiment: Reaction Biology caspase panel; format: biochemical; conditions: read-out: Caspase 14 IC50; (Z-LEHD)2-R110 substrate; three separate experiments
T2 sequence (P31944 6-146 limits assumed): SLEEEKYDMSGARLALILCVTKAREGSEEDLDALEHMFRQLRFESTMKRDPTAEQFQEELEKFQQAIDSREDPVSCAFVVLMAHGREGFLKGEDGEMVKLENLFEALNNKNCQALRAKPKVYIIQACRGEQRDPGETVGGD
T2 sequence (P31944 153-242 limits assumed): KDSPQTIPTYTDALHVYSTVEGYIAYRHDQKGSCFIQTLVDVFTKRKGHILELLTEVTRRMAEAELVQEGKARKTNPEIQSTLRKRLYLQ

Microsomal stability = format: in vitro ADME, human; conditions: human, liver microsomes
In short: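 Human microsomal stability, profiled by a contract lab alongside internal control compounds. Includes minus-NADPH and minus-compound control incubations.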

Caspase 4 = target: T3, Caspase 4 (Homo sapiens, UniProt P49662); experiment: Reaction Biology caspase panel; format: biochemical; conditions: read-out: Caspase 4 IC50; (Z-LEHD)2-R110 substrate; three separate experiments
T3 sequence (P49662 81-270 limits assumed): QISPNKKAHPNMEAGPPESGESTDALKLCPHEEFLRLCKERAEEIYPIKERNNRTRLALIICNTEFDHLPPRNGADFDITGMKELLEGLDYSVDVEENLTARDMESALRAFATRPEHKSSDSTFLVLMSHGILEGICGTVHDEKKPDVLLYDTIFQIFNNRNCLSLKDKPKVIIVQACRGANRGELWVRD
T3 sequence (P49662 290-377 limits assumed): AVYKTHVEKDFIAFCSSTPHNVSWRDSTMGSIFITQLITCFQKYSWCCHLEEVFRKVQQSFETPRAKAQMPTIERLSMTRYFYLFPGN

Caspase 7 [2] = target: T4, Caspase 7 (Homo sapiens, UniProt P55210); experiment: Reaction Biology caspase panel; format: biochemical; conditions: read-out: Caspase 7 IC50; (Z-DEVD)2-R110 substrate; three separate experiments
T4 sequence (P55210 24-198 limits assumed): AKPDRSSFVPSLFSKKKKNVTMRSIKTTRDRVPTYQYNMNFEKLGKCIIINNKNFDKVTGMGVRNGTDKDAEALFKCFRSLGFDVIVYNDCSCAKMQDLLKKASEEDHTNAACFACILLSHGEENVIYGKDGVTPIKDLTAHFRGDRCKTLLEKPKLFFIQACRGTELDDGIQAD
T4 sequence (P55210 207-303 limits assumed): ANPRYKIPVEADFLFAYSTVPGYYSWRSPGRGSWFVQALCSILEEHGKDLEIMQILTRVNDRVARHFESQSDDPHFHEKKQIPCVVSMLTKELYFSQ

Caspase 8 [3] = target: T1, Caspase 8; conditions: read-out: Ki caspase 8; cited from earlier work
Caspase 7 [4] = target: T4, Caspase 7; conditions: cited from earlier work
caspase 1 = target: T5, caspase 1 (Homo sapiens, UniProt P29466); experiment: Reaction Biology caspase panel; format: biochemical; conditions: read-out: Caspase 1 IC50; (Z-LEHD)2-R110 substrate; three separate experiments
T5 sequence (P29466 120-297 limits assumed): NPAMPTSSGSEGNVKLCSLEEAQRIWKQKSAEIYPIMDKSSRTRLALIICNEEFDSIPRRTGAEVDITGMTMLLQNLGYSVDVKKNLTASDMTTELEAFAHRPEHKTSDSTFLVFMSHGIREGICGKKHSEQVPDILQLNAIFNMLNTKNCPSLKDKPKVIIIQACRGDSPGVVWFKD
T5 sequence (P29466 317-404 limits assumed): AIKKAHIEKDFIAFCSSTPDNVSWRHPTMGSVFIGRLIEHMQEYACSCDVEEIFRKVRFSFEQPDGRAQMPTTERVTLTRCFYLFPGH

T1 sequence (Q14790 217-374 limits assumed): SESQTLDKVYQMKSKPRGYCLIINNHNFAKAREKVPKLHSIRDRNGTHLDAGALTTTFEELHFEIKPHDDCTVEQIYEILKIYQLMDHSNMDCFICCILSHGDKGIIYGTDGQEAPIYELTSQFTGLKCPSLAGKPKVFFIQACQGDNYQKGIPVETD
T1 sequence (Q14790 385-479 limits assumed): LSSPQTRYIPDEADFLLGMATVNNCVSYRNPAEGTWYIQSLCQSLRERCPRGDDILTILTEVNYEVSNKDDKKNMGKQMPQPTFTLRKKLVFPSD

CC(C)(C)[C@H](NC(=O)c1ccc(N)c(Cl)c1)C(=O)N1CCC[C@H]1C(=O)N[C@H](C=O)CC(=O)O [Compound 2b, reference compound]
IC50 (Caspase 8 [1]): 3.3 nM | IC50 (Caspase 14): 58.5 nM | Microsomal Stability CLint (Microsomal stability): 6.72 μL/min/mg protein | Microsomal Stability t1/2 (Microsomal stability): 3.43 h | IC50 (Caspase 4): 14.5 nM | IC50 (Caspase 7 [2]): > 10000 nM | Ki (Caspase 8 [3]): 100 nM | activity against caspase 7 (Caspase 7 [4]): little activity | IC50 (caspase 1): 0.204 nM
